We go through ten compounds from ChEMBL document CHEMBL3861950, “Design, synthesis and evaluation of novel 19F magnetic resonance sensitive protein tyrosine phosphatase inhibitors” (Medchemcomm, 2016).

Test [1] deals with T1, Tyrosine-protein phosphatase non-receptor type 22 (Homo sapiens, UniProt Q9Y2R2).
T1 sequence (Q9Y2R2 whole entry): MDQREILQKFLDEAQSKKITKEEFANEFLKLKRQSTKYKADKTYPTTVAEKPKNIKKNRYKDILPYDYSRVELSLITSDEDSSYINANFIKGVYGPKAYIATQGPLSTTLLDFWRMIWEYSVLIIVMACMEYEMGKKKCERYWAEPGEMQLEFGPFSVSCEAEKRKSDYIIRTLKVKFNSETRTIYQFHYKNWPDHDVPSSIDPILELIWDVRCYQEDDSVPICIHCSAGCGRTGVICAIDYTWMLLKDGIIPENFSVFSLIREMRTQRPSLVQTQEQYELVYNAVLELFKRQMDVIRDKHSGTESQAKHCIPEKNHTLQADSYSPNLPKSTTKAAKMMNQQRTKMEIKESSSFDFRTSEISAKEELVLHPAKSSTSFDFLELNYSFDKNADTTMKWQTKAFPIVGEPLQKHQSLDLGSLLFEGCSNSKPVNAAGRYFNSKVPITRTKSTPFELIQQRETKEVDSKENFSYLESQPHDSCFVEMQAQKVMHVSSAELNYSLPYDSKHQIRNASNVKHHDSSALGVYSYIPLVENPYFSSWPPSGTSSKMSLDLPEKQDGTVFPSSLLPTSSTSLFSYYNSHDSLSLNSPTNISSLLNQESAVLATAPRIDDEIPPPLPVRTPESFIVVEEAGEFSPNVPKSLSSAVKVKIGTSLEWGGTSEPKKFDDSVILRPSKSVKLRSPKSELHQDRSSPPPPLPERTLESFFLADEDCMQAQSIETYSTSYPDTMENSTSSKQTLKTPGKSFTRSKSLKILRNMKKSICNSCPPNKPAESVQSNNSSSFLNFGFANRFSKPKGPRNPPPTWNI
The test can be described thus: Inhibition of recombinant LYP (unknown origin) using pNPP as substrate by spectrophotometric method. The gist of the method: (§1)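 Recombinant PTP prepared in-house, assayed with pNPP substrate in 50 mM 3,3-dimethylglutarate buffer pH 7.0 containing 1 mM EDTA and 150 mM NaCl at 25 °C, in 96-well format. p-Nitrophenol product was quantified by absorbance at 405 nm. Non-enzymatic pNPP hydrolysis was corrected using a no-enzyme control.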

Test [2] addresses T2, Receptor-type tyrosine-protein phosphatase C (Homo sapiens, UniProt P08575).
T2 sequence (P08575 whole entry): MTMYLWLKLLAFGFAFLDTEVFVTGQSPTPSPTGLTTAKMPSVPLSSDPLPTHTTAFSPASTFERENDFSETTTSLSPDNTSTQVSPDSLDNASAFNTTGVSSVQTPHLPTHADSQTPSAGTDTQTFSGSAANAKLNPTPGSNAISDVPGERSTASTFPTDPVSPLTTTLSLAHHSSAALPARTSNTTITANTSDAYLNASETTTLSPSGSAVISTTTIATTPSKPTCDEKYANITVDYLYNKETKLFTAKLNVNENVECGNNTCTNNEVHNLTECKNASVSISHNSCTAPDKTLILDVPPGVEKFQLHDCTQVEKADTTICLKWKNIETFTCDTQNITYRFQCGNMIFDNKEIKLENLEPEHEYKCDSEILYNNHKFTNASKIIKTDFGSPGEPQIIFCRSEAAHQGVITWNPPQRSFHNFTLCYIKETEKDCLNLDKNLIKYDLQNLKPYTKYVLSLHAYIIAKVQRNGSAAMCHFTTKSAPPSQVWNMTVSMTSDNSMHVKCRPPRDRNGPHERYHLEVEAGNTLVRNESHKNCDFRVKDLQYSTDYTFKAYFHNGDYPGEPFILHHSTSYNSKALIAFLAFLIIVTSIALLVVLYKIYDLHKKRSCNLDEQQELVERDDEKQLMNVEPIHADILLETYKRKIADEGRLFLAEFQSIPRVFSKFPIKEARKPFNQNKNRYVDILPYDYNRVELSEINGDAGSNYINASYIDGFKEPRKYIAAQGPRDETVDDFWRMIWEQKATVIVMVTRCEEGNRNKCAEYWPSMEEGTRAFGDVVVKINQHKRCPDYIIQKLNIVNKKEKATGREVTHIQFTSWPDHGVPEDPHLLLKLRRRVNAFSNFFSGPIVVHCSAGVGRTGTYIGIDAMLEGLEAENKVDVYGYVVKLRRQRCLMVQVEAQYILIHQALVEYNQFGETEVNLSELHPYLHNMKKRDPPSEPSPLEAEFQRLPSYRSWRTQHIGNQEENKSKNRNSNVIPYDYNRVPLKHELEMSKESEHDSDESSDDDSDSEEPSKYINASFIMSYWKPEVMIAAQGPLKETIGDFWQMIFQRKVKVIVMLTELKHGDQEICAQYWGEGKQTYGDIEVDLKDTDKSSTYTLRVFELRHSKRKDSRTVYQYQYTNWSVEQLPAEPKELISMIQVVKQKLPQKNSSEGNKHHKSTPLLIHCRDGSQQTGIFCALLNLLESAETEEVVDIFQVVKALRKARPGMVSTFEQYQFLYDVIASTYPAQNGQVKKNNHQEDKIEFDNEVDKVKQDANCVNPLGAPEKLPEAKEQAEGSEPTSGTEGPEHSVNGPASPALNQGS
The experiment in a line: Inhibition of recombinant CD45 (unknown origin) using pNPP as substrate by spectrophotometric method. The gist of the method:
as §1

Test [3] has as its target Tyrosine-protein phosphatase non-receptor type 13 (Homo sapiens, UniProt Q12923). The experiment in a line: Inhibition of recombinant FAP1 (unknown origin) using pNPP as substrate by spectrophotometric method. The gist of the method:
as §1

The nature of test [4]: Inhibition of recombinant Mycobacterium tuberculosis PTPB using pNPP as substrate by spectrophotometric method. The method in brief:
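Recombinant enzyme made in-house. Substrate pNPP in 50 mM 3,3-dimethylglutarate buffer, pH 7.0, with 1 mM EDTA and 150 mM NaCl, at 25 °C, screened in 96-well format. p-Nitrophenol product read at 405 nm. Non-enzymatic pNPP hydrolysis was corrected using a control without enzyme.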

In test [5] the target is T3, Tyrosine-protein phosphatase non-receptor type 1 (Homo sapiens, UniProt P18031).
T3 sequence (P18031 whole entry): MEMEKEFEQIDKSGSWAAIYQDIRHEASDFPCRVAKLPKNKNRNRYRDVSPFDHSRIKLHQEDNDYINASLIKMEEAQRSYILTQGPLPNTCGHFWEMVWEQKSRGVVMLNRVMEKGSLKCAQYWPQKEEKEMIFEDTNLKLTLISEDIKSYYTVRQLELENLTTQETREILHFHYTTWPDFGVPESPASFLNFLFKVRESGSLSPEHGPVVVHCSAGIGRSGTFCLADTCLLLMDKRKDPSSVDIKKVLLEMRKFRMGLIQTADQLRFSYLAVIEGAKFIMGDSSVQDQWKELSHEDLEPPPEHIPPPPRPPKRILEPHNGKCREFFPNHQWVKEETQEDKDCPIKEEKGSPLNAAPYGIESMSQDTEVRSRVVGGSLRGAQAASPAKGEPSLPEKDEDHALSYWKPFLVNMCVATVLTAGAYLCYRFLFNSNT
The experiment in a line: Inhibition of recombinant PTP1B (unknown origin) using pNPP as substrate by spectrophotometric method. The gist of the method: as §1

Test [6] concerns the target T4, Tyrosine-protein phosphatase non-receptor type 11 (Homo sapiens, UniProt Q06124).
T4 sequence (Q06124 whole entry): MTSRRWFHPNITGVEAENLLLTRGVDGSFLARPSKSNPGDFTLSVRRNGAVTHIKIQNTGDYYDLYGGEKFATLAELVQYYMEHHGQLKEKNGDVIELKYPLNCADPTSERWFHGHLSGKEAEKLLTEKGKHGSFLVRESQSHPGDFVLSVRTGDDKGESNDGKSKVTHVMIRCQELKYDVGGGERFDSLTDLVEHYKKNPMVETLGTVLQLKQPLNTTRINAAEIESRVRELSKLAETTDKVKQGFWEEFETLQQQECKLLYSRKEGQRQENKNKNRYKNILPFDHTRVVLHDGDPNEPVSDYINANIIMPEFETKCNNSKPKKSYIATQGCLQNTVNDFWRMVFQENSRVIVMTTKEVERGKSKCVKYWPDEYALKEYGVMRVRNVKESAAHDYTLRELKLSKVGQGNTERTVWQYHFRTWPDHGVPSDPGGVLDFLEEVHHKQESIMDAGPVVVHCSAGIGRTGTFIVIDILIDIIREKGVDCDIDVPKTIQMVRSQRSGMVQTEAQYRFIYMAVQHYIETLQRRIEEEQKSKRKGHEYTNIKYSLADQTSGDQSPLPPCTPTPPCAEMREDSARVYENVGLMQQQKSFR
The test can be described thus: Inhibition of recombinant SHP2 (unknown origin) using pNPP as substrate by spectrophotometric method. The method in brief: as §1

Where only a bound is given, the exact number is not on record here.

Tyrosine-protein phosphatase non-receptor type 13, sequence (Q12923 whole entry): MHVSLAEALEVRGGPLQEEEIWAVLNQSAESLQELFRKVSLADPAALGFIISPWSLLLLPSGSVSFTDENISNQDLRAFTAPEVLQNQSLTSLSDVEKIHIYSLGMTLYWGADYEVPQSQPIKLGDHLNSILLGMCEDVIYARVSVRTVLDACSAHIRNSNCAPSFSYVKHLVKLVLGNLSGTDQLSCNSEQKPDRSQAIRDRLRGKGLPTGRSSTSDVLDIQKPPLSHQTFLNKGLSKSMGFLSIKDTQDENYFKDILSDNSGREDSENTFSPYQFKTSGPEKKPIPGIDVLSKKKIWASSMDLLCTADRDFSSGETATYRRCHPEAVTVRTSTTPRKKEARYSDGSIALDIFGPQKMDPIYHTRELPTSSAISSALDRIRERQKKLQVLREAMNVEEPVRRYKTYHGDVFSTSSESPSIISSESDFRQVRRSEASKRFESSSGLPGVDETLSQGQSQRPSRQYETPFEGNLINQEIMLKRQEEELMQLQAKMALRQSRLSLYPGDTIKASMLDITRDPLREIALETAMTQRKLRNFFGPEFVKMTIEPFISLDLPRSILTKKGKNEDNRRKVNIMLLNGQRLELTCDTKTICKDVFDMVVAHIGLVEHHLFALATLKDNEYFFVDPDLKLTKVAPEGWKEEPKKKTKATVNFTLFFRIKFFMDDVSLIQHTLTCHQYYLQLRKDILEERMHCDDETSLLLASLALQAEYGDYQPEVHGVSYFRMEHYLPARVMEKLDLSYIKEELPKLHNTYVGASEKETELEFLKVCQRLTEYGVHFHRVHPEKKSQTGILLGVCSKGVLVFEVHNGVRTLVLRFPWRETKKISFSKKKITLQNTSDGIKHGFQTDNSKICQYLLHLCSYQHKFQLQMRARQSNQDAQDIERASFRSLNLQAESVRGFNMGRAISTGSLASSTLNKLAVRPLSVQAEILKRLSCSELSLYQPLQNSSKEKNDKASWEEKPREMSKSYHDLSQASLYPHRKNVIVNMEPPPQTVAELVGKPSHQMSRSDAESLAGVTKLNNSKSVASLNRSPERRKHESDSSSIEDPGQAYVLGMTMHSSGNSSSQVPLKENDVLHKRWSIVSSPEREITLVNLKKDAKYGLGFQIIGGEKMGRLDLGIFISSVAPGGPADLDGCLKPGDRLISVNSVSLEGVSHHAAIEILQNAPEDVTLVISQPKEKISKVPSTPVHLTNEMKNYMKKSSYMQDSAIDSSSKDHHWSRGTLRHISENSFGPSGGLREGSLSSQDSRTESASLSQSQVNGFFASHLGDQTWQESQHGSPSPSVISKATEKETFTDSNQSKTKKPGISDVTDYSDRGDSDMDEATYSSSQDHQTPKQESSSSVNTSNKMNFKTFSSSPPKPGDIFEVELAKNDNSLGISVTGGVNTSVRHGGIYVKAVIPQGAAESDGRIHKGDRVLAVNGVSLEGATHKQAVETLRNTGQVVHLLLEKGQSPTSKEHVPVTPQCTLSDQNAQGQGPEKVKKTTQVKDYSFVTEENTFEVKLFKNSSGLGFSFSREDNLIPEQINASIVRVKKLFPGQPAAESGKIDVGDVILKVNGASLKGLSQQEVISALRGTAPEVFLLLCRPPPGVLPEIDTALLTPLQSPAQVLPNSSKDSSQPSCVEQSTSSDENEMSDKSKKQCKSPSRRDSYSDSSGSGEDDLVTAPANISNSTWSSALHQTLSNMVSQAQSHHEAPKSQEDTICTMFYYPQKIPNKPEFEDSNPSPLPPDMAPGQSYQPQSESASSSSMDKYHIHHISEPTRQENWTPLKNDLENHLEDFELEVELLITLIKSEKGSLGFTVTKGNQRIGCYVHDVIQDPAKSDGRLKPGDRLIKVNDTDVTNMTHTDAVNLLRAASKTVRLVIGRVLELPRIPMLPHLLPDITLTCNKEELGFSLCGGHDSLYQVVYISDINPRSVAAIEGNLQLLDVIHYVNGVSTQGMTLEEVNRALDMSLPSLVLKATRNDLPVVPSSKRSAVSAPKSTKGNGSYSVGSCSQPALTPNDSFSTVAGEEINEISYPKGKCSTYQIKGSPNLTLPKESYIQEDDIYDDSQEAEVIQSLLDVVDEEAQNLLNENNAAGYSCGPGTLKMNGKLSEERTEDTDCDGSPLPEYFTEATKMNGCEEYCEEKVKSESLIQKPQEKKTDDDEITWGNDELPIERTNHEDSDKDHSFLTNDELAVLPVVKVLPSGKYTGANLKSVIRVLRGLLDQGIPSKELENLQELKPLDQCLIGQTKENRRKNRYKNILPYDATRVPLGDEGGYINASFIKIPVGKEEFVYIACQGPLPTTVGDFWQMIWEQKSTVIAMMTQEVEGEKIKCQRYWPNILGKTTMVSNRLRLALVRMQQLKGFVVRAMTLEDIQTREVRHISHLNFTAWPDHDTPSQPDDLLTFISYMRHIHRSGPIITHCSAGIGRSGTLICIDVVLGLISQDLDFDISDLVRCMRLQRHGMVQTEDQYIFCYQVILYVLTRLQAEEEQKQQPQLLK

The IC50 is the concentration that inhibits the measured activity by half. For the compound `Oc1c(C(O)(C(F)(F)F)C(F)(F)F)ccc2ccccc12`, the IC50 in test [1], in test [2], in test [3], in test [4], in test [5] and in test [6] was greater than 500 µM each time.

Regarding `OC(c1ccccc1)(C(F)(F)F)C(F)(F)F`, the IC50 in test [1], in test [2], in test [3], in test [4], in test [5] and in test [6] was greater than 500 µM each time.

In the case of `CCN(CC)C(=O)COc1ccc2cc(C(O)(C(F)(F)F)C(F)(F)F)c(O)cc2c1`, the IC50 in test [1], in test [2], in test [3], in test [4], in test [5] and in test [6] was greater than 20 µM throughout.

Take `Oc1cc(-c2ccccc2)ccc1C(O)(C(F)(F)F)C(F)(F)F`: the IC50 in test [1], in test [2], in test [3], in test [4], in test [5] and in test [6] was greater than 500 µM each time.

`O=C(COc1ccc2cc(C(O)(C(F)(F)F)C(F)(F)F)c(O)cc2c1)NCc1ccc(F)cc1`: the IC50 in test [1], in test [2], in test [3], in test [4], in test [5] and in test [6] was greater than 20 µM throughout.

As to `CC(C)c1ccc(NC(=O)COc2ccc3cc(C(O)(C(F)(F)F)C(F)(F)F)c(O)cc3c2)cc1`, the half-maximal inhibitory concentration (IC50) in test [1] was determined as 8.8 µM; in test [2], 7.8 µM; in test [3], 6.5 µM; in test [4], 7.3 µM; in test [5], 17.2 µM; in test [6], 8.5 µM.

In the case of `Oc1c(-c2ccccc2)cccc1C(O)(C(F)(F)F)C(F)(F)F`, the IC50 in test [1] stood at 268 µM; in test [2], 157 µM; in test [3], 449 µM; in test [4], 148 µM; in test [5] it was 422 µM; in test [6], 136 µM.

On to `Oc1cc2ccccc2cc1C(O)(C(F)(F)F)C(F)(F)F`, for which the IC50 in test [1] worked out at 134 µM; in test [2], 112 µM; in test [3] it was 128 µM; in test [4], 106 µM; in test [5], 260 µM; in test [6] it was 115 µM.

On to `O=C(COc1ccc2cc(C(O)(C(F)(F)F)C(F)(F)F)c(O)cc2c1)N1c2ccccc2Sc2ccccc21`, for which the IC50 in test [1] was determined as 3.4 µM; in test [2] it was 2.8 µM; in test [3] it was 2.2 µM; in test [4], 2.9 µM; in test [5], 6.6 µM; in test [6] it was 3.2 µM.

As to `O=C(COc1ccc2cc(C(O)(C(F)(F)F)C(F)(F)F)c(O)cc2c1)N(c1ccccc1)c1ccccc1`, the IC50 in test [1] was 20.6 µM; in test [2] it was 14.9 µM; in test [3] it was 12.4 µM; in test [4], greater than 20 µM; in test [5], greater than 20 µM; in test [6], 19.5 µM.
